Results: article PMC8026699 (Cancer research, 2021)

Tests used:
[1] = target: recombinant human ACSS2 (Homo sapiens, UniProt Q9NR19); assay: TranScreener AMP biochemical assay of ACSS2 activity; details: ratio of IC50 values
Procedure, shortened: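 Recombinant human ACSS2 at 3 nM in 30 mM HEPES pH 7.4, 140 mM NaCl, 2 mM MgCl2, 2 mM DTT, 0.005% Brij35. Test compound serially diluted in DMSO. Final substrates: 5 mM acetate, 50 μM ATP, 5 μM CoA; 120 min incubation. AMP detected by Tb-anti-AMP antibody/tracer TR-FRET after 30 min. Percent inhibition normalized to no-enzyme (100%) and DMSO (0%) wells; IC50 curves fitted from replicates.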

[2] = target: T1, recombinant human ACSS1 (Homo sapiens, UniProt Q9NUB1); assay: TranScreener AMP biochemical assay of ACSS1 activity; details: regardless of the substrate (acetate or propionate)
T1 sequence (Q9NUB1 38-689): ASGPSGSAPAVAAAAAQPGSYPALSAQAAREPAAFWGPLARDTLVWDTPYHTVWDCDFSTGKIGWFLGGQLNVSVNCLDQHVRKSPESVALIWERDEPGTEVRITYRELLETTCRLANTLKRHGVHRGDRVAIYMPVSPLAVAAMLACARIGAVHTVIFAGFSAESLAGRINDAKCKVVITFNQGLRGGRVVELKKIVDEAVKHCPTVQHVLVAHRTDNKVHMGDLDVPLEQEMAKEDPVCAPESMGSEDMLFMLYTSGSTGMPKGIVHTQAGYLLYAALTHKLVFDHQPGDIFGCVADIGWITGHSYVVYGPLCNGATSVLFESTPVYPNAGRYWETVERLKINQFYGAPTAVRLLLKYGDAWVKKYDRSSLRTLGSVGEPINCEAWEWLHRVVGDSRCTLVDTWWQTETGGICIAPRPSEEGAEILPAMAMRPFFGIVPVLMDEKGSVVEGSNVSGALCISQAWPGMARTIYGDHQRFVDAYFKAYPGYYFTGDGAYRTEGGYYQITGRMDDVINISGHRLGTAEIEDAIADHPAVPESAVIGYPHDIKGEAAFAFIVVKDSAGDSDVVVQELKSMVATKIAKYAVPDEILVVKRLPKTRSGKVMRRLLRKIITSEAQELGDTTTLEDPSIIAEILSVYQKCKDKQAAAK
Procedure, shortened: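 Test compound was serially diluted in DMSO and added to ACSS1 (2 nM) or ACSS3 (25 nM). Acetate reaction: HEPES pH 7.4 buffer with 140 mM NaCl; final 5 mM acetate, 50 μM ATP, 5 μM CoA. Propionate reaction: HEPES/KCl/CHAPS buffer; final 5 mM propionate, 10 μM ATP, 100 μM CoA. Incubation 120 min, then AMP detected by terbium-antibody/tracer TR-FRET after 30 min. Percent inhibition was set against no-enzyme and DMSO controls.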

[3] = test system: SKBr3 cells; assay: 13C2-acetate labeling of palmitate in SKBr3 cells; type: cell-based, human; details: SKBr3, 100 μM 13C2-acetate, 24 hr, N10 and H1 conditions
Procedure, shortened: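 SKBr3 cells were grown 24 h in serum-like modified Eagle's medium with 100 μM 13C2-acetate, either in N10 (normoxia, 10% dialyzed FBS) or H1 (1% O2, 1% dialyzed FBS), with vehicle or test compound. Lipids were extracted with methanol/chloroform/PBS, saponified in 0.3 M KOH in 90% methanol at 70°C for 1 h, then hexane-extracted. Palmitate labeling was measured by C18 LC-MS; mean ± S.D., n = 3.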

[4] = test system: SKBr3 cells; assay: Growth of SKBr3 cells; type: cell-based, human; details: SKBr3, 10 μM, 72 hours, H1 conditions, 200 μM sodium acetate
[5] = test system: ACSS1 in BT474 cells; assay: 13C2-acetate labeling of citrate in BT474 cells; type: cell-based, human
Procedure, shortened: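 Cells grown 24 h in serum-like modified Eagle's medium (SMEM) with 0.1 mM uniformly labeled 13C2-acetate. Conditions were normoxia with 10% dialyzed FBS (N10) or 1% O2 hypoxia with 1% dialyzed FBS (H1). Vehicle or test compound present. Cells washed in ice-cold PBS and extracted with methanol/acetonitrile/water (5:3:2) at 4°C for 5 min. Cleared extracts analysed by HILIC LC-MS on a Q Exactive HF-X.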

[6] = test system: Brpkp110 tumors; assay: Brpkp110 tumor growth in NSG mice; type: in vivo, mouse
Procedure, shortened: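 Brpkp110 cells (5×10^5 in PBS:Matrigel) implanted subcutaneously in 5–6-week-old female NSG mice, then randomized. Daily dosing: vehicle (10% DMSO, 20% solutol, 70% water with 0.5% Tween20) or 100 mg/kg test compound. Volume (L × W²)/2 from calipers thrice weekly. Resected tumors: formalin-fixed, paraffin-embedded, citrate steam retrieval, H2O2 block, Ki67 antibody, DAB with hematoxylin counterstain.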

[7] = test system: sgACSS2 Brpkp110 tumors; assay: sgACSS2 Brpkp110 tumor growth in mice; type: in vivo, mouse; details: sgACSS2 Brpkp110 (ACSS2 knockout) tumors
Procedure, shortened: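 Parental or CRISPR-Cas9 sgAcss2 cells (lentiviral, blasticidin-selected pools) implanted subcutaneously into 5–6-week-old female NSG mice in PBS:Matrigel: A7C11 at 5×10^5, Brpkp110 at 5×10^5. Calipers read tumors three times weekly. Volume = (L × W²)/2, L being the longer measurement; not blinded.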

[8] = test system: MDA-MB-468 tumors; assay: MDA-MB-468 tumor xenograft growth; type: in vivo, mouse; details: MDA-MB-468 (ACSS2 high), 100 mpk daily PO
Procedure, shortened: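 Female NSG mice, 5–6 weeks old, received subcutaneous PBS:Matrigel grafts: BT474 at 1×10^6 (with a 60-day 17β-estradiol pellet at the neck), MDA-MB-468 at 5×10^6, or WHIM12 PDX cells at 2×10^6. Once tumors established, mice were randomized to daily IP or oral gavage. Arms: vehicle (10% DMSO, 20% solutol, 70% water with 0.5% Tween20) or 100 mg/kg test compound. Calipers thrice weekly; volume (L × W²)/2.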

recombinant human ACSS2, sequence (Q9NR19 whole entry): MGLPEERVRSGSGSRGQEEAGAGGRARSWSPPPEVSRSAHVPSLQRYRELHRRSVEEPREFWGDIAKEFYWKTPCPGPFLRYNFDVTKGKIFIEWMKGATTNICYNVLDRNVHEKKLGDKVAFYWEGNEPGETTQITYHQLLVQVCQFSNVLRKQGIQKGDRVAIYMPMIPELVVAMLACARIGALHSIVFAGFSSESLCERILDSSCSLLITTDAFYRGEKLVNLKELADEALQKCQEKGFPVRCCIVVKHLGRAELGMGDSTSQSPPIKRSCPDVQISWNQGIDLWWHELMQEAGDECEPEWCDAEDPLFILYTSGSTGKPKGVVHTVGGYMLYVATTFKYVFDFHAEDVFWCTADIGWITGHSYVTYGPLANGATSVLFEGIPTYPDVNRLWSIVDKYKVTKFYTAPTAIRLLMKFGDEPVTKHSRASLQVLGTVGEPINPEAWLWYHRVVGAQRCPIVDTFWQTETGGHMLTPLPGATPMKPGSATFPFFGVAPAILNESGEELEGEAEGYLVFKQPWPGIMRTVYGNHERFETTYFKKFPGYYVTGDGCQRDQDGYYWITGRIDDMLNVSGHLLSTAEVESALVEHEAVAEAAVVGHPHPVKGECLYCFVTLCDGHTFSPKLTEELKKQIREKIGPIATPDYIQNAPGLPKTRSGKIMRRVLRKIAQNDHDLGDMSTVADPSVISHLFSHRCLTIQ

SMILES: CCn1c(C(O)(c2ccccc2)c2ccccc2)nc2ccc(C(=O)NC[C@@H](C)O)cc21 [VY-3-135, (R)-1-ethyl-2-(hydroxydiphenylmethyl)-N-(2-hydroxypropyl)-1H-benzo[d]imidazole-6-carboxamide]
- potency relative to VY-3-249 [1]: ~30 fold
- inhibitory activity towards ACSS1 [2]: neither VY-3-249 nor VY-3-135 displayed any inhibitory activity
- fatty acid (palmitate) synthesis from 13C2-acetate [3]: completely blocked fatty acid synthesis from acetate
- cell growth [4]: modest growth inhibition
- 13C2-acetate labeling of citrate ([5]; BT474, H1 conditions, 24 hr): did not decrease
- M+2 citrate (acetate contribution to the TCA cycle) ([5]; BT474, hypoxia and low serum stressed cells): increased M+2 citrate
- tumor growth ([6]; Brpkp110 (ACSS2 high), 100 mpk daily IP): marked inhibition
- Ki67 staining of tumors (proliferation) ([6]; Brpkp110 tumors): less proliferative
- tumor growth [7]: no further effect on tumor growth
- tumor growth [8]: repressed
